Test results: ChEMBL document CHEMBL1156129, “Synthesis, structure-activity relationships, and characterization of novel nonsteroidal and selective androgen receptor modulators” (J Med Chem, 2009)

Key:
[1] = Plasma concentration in Sprague-Dawley rat at 10 mg/kg, po after 360 mins; assay type: ADME, organism-based; set-up: dose 10 mg/kg, route oral
[2] = AUC (8 hrs) in Sprague-Dawley rat at 1 mg/kg, iv; assay type: ADME, organism-based; set-up: time < 8 hr, dose 1 mg/kg, route intravenous; conditions: plasma
[3] = Cmax in Sprague-Dawley rat at 1 mg/kg, iv; assay type: ADME, organism-based; set-up: dose 1 mg/kg, route intravenous; conditions: in vivo
[4] = Cmax in Sprague-Dawley rat at 10 mg/kg, po; assay type: ADME, organism-based; set-up: dose 10 mg/kg, route oral; conditions: in vivo
[5] = Volume of distribution at steady state in Sprague-Dawley rat at 1 mg/kg, iv; assay type: ADME, organism-based; set-up: dose 1 mg/kg, route intravenous; conditions: in vivo, read-out: Vdss
[6] = AUC (0 to infinity) in Beagle dog at 1 mg/kg, iv; assay type: ADME, organism-based, Canis lupus familiaris; set-up: dose 1 mg/kg, route intravenous, time infinity; conditions: plasma
[7] = Clearance in Beagle dog at 1 mg/kg, iv; assay type: ADME, organism-based, Canis lupus familiaris; set-up: dose 1 mg/kg, route intravenous; conditions: in vivo
[8] = Volume of distribution at steady state in Beagle dog at 1 mg/kg, iv; assay type: ADME, organism-based, Canis lupus familiaris; set-up: dose 1 mg/kg, route intravenous; conditions: in vivo, read-out: Vdss
[9] = Oral bioavailability in Beagle […] at 10 mg/kg, po; assay type: ADME, organism-based, Canis lupus familiaris; conditions: in vivo
[10] = Plasma concentration in Beagle dog at 1 mg/kg, iv after 0.25 hrs; assay type: ADME, organism-based, Canis lupus familiaris; set-up: dose 1 mg/kg, route intravenous
[11] = Plasma concentration in Beagle dog at 1 mg/kg, iv after 1 hrs; assay type: ADME, organism-based, Canis lupus familiaris; set-up: dose 1 mg/kg, route intravenous
[12] = Plasma concentration in Beagle dog at 1 mg/kg, iv after 2 hrs; assay type: ADME, organism-based, Canis lupus familiaris; set-up: dose 1 mg/kg, route intravenous
[13] = Plasma concentration in Beagle dog at 1 mg/kg, iv after 6 hrs; assay type: ADME, organism-based, Canis lupus familiaris; set-up: dose 1 mg/kg, route intravenous
[14] = Plasma concentration in Beagle dog at 1 mg/kg, iv after 24 hrs; assay type: ADME, organism-based, Canis lupus familiaris; set-up: dose 1 mg/kg, route intravenous
[15] = Plasma concentration in Beagle dog at 10 mg/kg, po after 0.5 hrs; assay type: ADME, organism-based, Canis lupus familiaris; set-up: dose 10 mg/kg, route oral
[16] = Plasma concentration in Beagle dog at 10 mg/kg, po after 2 hrs; assay type: ADME, organism-based, Canis lupus familiaris; set-up: dose 10 mg/kg, route oral
[17] = Plasma concentration in Beagle dog at 10 mg/kg, po after 4 hrs; assay type: ADME, organism-based, Canis lupus familiaris; set-up: dose 10 mg/kg, route oral
[18] = Plasma concentration in Beagle dog at 10 mg/kg, po after 6 hrs; assay type: ADME, organism-based, Canis lupus familiaris; set-up: dose 10 mg/kg, route oral
[19] = Plasma concentration in Beagle dog at 10 mg/kg, po after 8 hrs; assay type: ADME, organism-based, Canis lupus familiaris; set-up: dose 10 mg/kg, route oral
[20] = Plasma concentration in Beagle dog at 10 mg/kg, po after 24 hrs; assay type: ADME, organism-based, Canis lupus familiaris; set-up: dose 10 mg/kg, route oral
Rattus norvegicus [21] = assay: Anabolic effect in castrated rat levator ani muscle assessed as reversal of ORX-induced atrophy at 1 mg/kg/day sc using osmotic pump after 14 days; assay type: functional; conditions: route subcutaneous
In short: (§1)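 Orchiectomized male rats received compound by subcutaneous osmotic pump for 14 days at 0.1-3 (mg/kg)/day. […] Levator ani and ventral prostate were weighed after 2 weeks and compared with sham-operated vehicle-treated controls, expressed as reversal of ORX-induced atrophy.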

Rattus norvegicus [22] = assay: Androgenic effect in castrated rat prostate assessed as reversal at 0.3 to 3 mg/kg/day sc using osmotic pump after 14 days; assay type: functional, Prostate gland; conditions: route subcutaneous; in short: as §1
[23] = Agonist activity at androgen receptor LBD T877A mutant in mouse NIH3T3 cells transiently transfected with beta-galactosidase reporter gene assessed as cellular transformation by R-SAT assay; assay type: functional, cell-based
In short: (§2)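 AR expression vector transiently co-transfected (Polyfect) with β-galactosidase and coactivators SRC1, DRIP205 and GRIP1 into NIH-3T3 fibroblasts at 60-70% confluency. ONPG substrate added, absorbance read at 420 nm. EC50 from a hyperbolic fit. Mean ± SEM of three or more independent experiments.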

[24] = Agonist activity at androgen receptor LBD T877A mutant in mouse NIH3T3 cells transiently transfected with beta-galactosidase reporter gene assessed as cellular transformation by R-SAT assay relative to dihydrotestosterone; assay type: functional; in short: as §2
[25] = Binding affinity to androgen receptor LBD T877A mutant in hamster DDT cells by scintillation counting; assay type: cell-based, Cricetinae
[26] = Plasma concentration in Sprague-Dawley rat at 1 mg/kg, iv after 360 mins; assay type: ADME, organism-based; set-up: dose 1 mg/kg, route intravenous
[27] = Plasma concentration in Sprague-Dawley rat at 1 mg/kg, iv after 480 mins; assay type: ADME, organism-based; set-up: dose 1 mg/kg, route intravenous
[28] = Plasma concentration in Sprague-Dawley rat at 10 mg/kg, po after 10 mins; assay type: ADME, organism-based; set-up: dose 10 mg/kg, route oral
[29] = Metabolic stability in human hepatocyte assessed as half life; assay type: ADME, cell-based, Liver; conditions: hepatocytes
[30] = Oral bioavailability in rat; assay type: ADME, organism-based; conditions: in vivo
[31] = Oral bioavailability in dog; assay type: ADME, organism-based, Canis lupus familiaris; conditions: in vivo
[32] = Oral bioavailability in Sprague-Dawley rat at 10 mg/kg, po; assay type: ADME, organism-based; conditions: in vivo
[33] = Cmax in Beagle dog at 10 mg/kg, po; assay type: ADME, organism-based, Canis lupus familiaris; set-up: dose 10 mg/kg, route oral; conditions: in vivo

Cc1c(N2[C@@H]3CC[C@H]2C[C@@](C)(O)C3)ccc(C#N)c1Cl
concentration at 6 h [1]: 350 ng/mL | AUC at 8 h [2]: 631 ng·h/mL | Cmax [3]: 882 ng/mL | Cmax [4]: 421 ng/mL | Vd [5]: 3.91 L/kg | AUC(0-inf) [6]: 394 ng·h/mL | clearance [7]: 42 mL/min/kg | Vd [8]: 6.1 L/kg | bioavailability [9]: 56% | concentration at 0.25 h [10]: 231 ng/mL | concentration at 1 h [11]: 89.3 ng/mL | concentration at 2 h [12]: 49.5 ng/mL | concentration at 6 h [13]: 9.5 ng/mL | concentration at 24 h [14]: 0.3 ng/mL | concentration at 0.5 h [15]: 592 ng/mL | concentration at 2 h [16]: 270 ng/mL | concentration at 4 h [17]: 159 ng/mL | concentration at 6 h [18]: 104 ng/mL | concentration at 8 h [19]: 60.6 ng/mL | concentration at 24 h [20]: 3.2 ng/mL | Activity (Rattus norvegicus [21]): 67% | Activity (Rattus norvegicus [22]): 21% | EC50 [23]: 0.398 nM | Efficacy [24]: 37% | pKi [25]: 5.5 | concentration at 6 h [26]: 23.5 ng/mL | concentration at 8 h [27]: 14.9 ng/mL | concentration at 10 min [28]: 148 ng/mL | half-life [29]: 300 min | bioavailability [30]: 38% | bioavailability [31]: 56% | bioavailability [32]: 38% | Cmax [33]: 835 ng/mL
